From ChEMBL document CHEMBL4190240, “Conventional and microwave-assisted synthesis of new 1H-benzimidazole-thiazolidinedione derivatives: A potential anticancer scaffold” (Eur J Med Chem, 2017)
Active and inactive are the calls of the source. The rule behind the calls is not given here.

Key:
HEK-293T = assay: Cytotoxicity against HEK293T cells assessed as cell growth inhibition after 48 hrs by MTT assay; format: cell-based; conditions: Homo sapiens
HT-1080 = assay: Cytotoxicity against human HT1080 cells assessed as cell growth inhibition after 48 hrs by MTT assay; format: functional, cell-based; conditions: HT-1080, 48 h
MDA-MB-231 = assay: Cytotoxicity against human MDA-MB-231 cells assessed as cell growth inhibition after 48 hrs by MTT assay; format: functional, cell-based; conditions: MDA-MB-231, 48 h
HeLa = assay: Cytotoxicity against human HeLa cells assessed as cell growth inhibition after 48 hrs by MTT assay; format: functional, cell-based
A549 [1] = assay: Cytotoxicity against human A549 cells assessed as cell growth inhibition after 48 hrs by MTT assay; format: functional, cell-based; conditions: A549, 48 h
PC-3 = assay: Cytotoxicity against human PC3 cells assessed as cell growth inhibition after 48 hrs by MTT assay; format: functional, cell-based; conditions: PC-3, 48 h
A549 [2] = assay: Inhibition of filamentous actin polymerization in human A549 cells assessed as reduction in F-actin extension at the periphery at cytotoxic IC50 concentration after 24 hrs by rhodamine-phalloidin/Hoechst 33242 double staining based fluorescent microscopy; format: cell-based
In short: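 A549 cells (1×10^6/well) grown on coverslips 24 h, treated 24 h at IC50 concentration, PBS-washed, fixed in 4% paraformaldehyde. Stained with rhodamine-phalloidin for F-actin and Hoechst 33242 for nuclei, mounted in anti-fade, imaged by fluorescence microscopy at 20X; DMSO-treated cells as control.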

[3] = Selectivity index, ratio of IC50 for HEK293T cells to IC50 for human A549 cells; format: toxicity; conditions: HEK293T cells versus A549 cells, read-out: Ratio IC50
A549 [4] = assay: Induction of apoptosis in human A549 cells assessed as early apoptotic cells at cytotoxic IC50 concentration after 24 hrs by Annexin V-FITC/propidium iodide dual staining based flow cyclometry (reference value: 9.8%); format: functional
[5] = Selectivity index, ratio of IC50 for HEK293T cells to IC50 for human HeLa cells; format: toxicity; conditions: HEK293T cells versus HeLa cells, read-out: Ratio IC50
A549 [6] = assay: Antimigratory activity in human A549 cells assessed as reduction in wound healing at cytotoxic IC50 concentration after 24 to 48 hrs by phase contrast microscopy; format: functional, cell-based
In short: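 A549 cells (5×10^5/well) grown 24 h to confluent monolayer, scratched with sterile 200 µL pipette tip, washed twice with PBS. Medium with compound at its IC50 added; untreated wells as control. Wound closure photographed by phase contrast microscopy at 0, 24 and 48 h in three or more random fields.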

A549 [7] = assay: Induction of apoptosis in human A549 cells assessed as formation of shrinked nuclei at cytotoxic IC50 concentration after 24 hrs by Hoechst 33242-staining based fluorescent microscopy; format: functional, cell-based
In short: (§1)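 A549 cells (5×10^4/well) adhered 24 h on coverslips, exposed 24 h to IC50 concentration, fixed 10 min in 4% paraformaldehyde at 4 °C, stained with Hoechst 33242 (5 µg/mL) 30 min at room temperature. Nuclear morphology examined by fluorescence microscopy (ex 350/em 460 nm, 40x).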

A549 [8] = assay: Induction of apoptosis in human A549 cells assessed as formation of fragmented nuclei at cytotoxic IC50 concentration after 24 hrs by Hoechst 33242-staining based fluorescent microscopy; format: functional, cell-based; in short: as §1
A549 [9] = assay: Induction of apoptosis in human A549 cells assessed as late apoptotic cells at cytotoxic IC50 concentration after 24 hrs by Annexin V-FITC/propidium iodide dual staining based flow cytometry (reference value: 1.6%); format: functional
A549 [10] = assay: Induction of ROS production in human A549 cells at cytotoxic IC50 concentration after 24 hrs by DCFH-DA-dye based fluorescent microscopy; format: functional, cell-based
A549 [11] = assay: Induction of apoptosis in human A549 cells assessed as viable cells at cytotoxic IC50 concentration after 24 hrs by Annexin V-FITC/propidium iodide dual staining based flow cytometry (reference value: 84.8%); format: functional
[12] = Selectivity index, ratio of IC50 for HEK293T cells to IC50 for human PC3 cells; format: toxicity; conditions: HEK293T cells versus PC3 cells, read-out: Ratio IC50
[13] = Selectivity index, ratio of IC50 for HEK293T cells to IC50 for human HT1080 cells; format: toxicity; conditions: HEK293T cells versus HT1080 cells, read-out: Ratio IC50
A549 [14] = assay: Induction of apoptosis in human A549 cells assessed as necrotic cells at cytotoxic IC50 concentration after 24 hrs by Annexin V-FITC/propidium iodide dual staining based flow cytometry (reference value: 3.7%); format: functional
A549 [15] = assay: Induction of apoptosis in human A549 cells assessed as loss of mitochondrial membrane potential at cytotoxic IC50 concentration after 24 hrs by rhodamine-123 dye based spectrofluorometery relative to control; format: functional
In short: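 A549 cells (5×10^5 cells/mL) adhered overnight, treated 24 h at IC50 concentration, trypsinised, washed and stained with rhodamine-123 (10 µg/mL) in PBS 30 min at room temperature. After two PBS washes, fluorescence measured by spectrofluorometer versus DMSO control; mean ± SD of three independent experiments.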

[16] = Selectivity index, ratio of IC50 for HEK293T cells to IC50 for human MDA-MB-231 cells; format: toxicity; conditions: HEK293T cells versus MDA-MB-231 cells, read-out: Ratio IC50

SMILES | IC50 (HEK-293T) [µM] | IC50 (HT-1080) [µM] | IC50 (MDA-MB-231) [µM] | IC50 (HeLa) [µM] | IC50 (A549 [1]) [µM] | IC50 (PC-3) [µM] | other results
COc1ccc(-c2nc3cc(/C=C4\SC(=O)N(CC(=O)N5CCOCC5)C4=O)ccc3[nH]2)cc1OC | > 50 | 3.32 | > 50 | 7.51 | 8.93 | > 50 | –
COc1cc(-c2nc3cc(/C=C4\SC(=O)N(Cc5cccc(C)c5)C4=O)ccc3[nH]2)cc(OC)c1OC | 18.9 | 4.58 | 3.26 | 1.44 | 0.93 | 4.37 | –
COc1cc(-c2nc3cc(/C=C4\SC(=O)N(Cc5cc(OC)c(OC)c(OC)c5)C4=O)ccc3[nH]2)ccc1OCC(C)C | 6.65 | 0.16 | 4.37 | 0.25 | 0.096 | 0.11 | inhibition (A549 [2]): Active; selectivity ratio [3]: 69.3; Activity (A549 [4]): 21.9%; selectivity ratio [5]: 26.6; Activity (A549 [6]): Active; Activity (A549 [7]): Active; Activity (A549 [8]): Active; Activity (A549 [9]): 8.3%; Activity (A549 [10]): Active; Activity (A549 [11]): 66.1%; selectivity ratio [12]: 60.5; selectivity ratio [13]: 41.6; Activity (A549 [14]): 3.7%; Activity (A549 [15]): 37.3%; selectivity ratio [16]: 1.5
COc1cc(OC)c(-c2nc3cc(/C=C4\SC(=O)N(CC(=O)N5CCOCC5)C4=O)ccc3[nH]2)cc1OC | 35.7 | 1.12 | 21.3 | 0.51 | 0.66 | 11.7 | –
COc1cc(-c2nc3cc(/C=C4\SC(=O)N(CC(=O)N5CCCC5)C4=O)ccc3[nH]2)cc(OC)c1OC | 12.7 | 2.47 | 2.88 | 4.78 | 0.91 | 8.37 | –
COc1cc(-c2nc3cc(/C=C4\SC(=O)NC4=O)ccc3[nH]2)ccc1OCC(C)C | 14.1 | 4.45 | 7.78 | 5.22 | 5.11 | 2.98 | –
COc1ccc(-c2nc3cc(/C=C4\SC(=O)N(Cc5cc(OC)c(OC)c(OC)c5)C4=O)ccc3[nH]2)cc1OC | 6.76 | 0.27 | 29.1 | 0.32 | 0.13 | > 50 | inhibition (A549 [2]): Active; selectivity ratio [3]: 52; Activity (A549 [4]): 25.1%; selectivity ratio [5]: 21.1; Activity (A549 [6]): Active; Activity (A549 [7]): Active; Activity (A549 [8]): Active; Activity (A549 [9]): 8.7%; Activity (A549 [10]): Active; Activity (A549 [11]): 63.5%; selectivity ratio [13]: 25.3; Activity (A549 [14]): 2.7%; Activity (A549 [15]): 31.6%
COc1cc(-c2nc3cc(/C=C4\SC(=O)N(CC(=O)c5ccccc5)C4=O)ccc3[nH]2)cc(OC)c1OC | 13.6 | 0.57 | > 50 | 26.3 | 0.88 | > 50 | –
COc1cc(-c2nc3cc(/C=C4\SC(=O)N(CC(=O)N5CCOCC5)C4=O)ccc3[nH]2)cc(OC)c1OC | 18.8 | 1.68 | 14.9 | 16.3 | 2.93 | 5.94 | –
